This is an account of results in the RNAGym collection of RNA variant scans (doi:10.1002/anie.201605470).

First the molecules themselves.
B1: Osa-1-4 twister ribozyme (parent)
chain: CCGCCUAACACUGCCAAUGCCGGUCCCAAGCCCGGAUAAAAGUGGAGGGGGCGG

This data set covers variants of B1. The data set is described as follows: self-cleavage, relative activity (ratio to wild type); higher = more cleavage; co-transcriptional. The method, boiled down:
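A DNA template for a 54-nucleotide Oryza sativa twister ribozyme was synthesised with 97 % wild-type base and 1 % of each other base at the 48 positions downstream of the cleavage site. It was transcribed in vitro for 2 h at 37 °C, allowing co-transcriptional self-cleavage, then reverse-transcribed with a template-switching oligonucleotide, PCR-amplified and deep-sequenced. Cleavage status was scored from reads with or without upstream sequence. Relative activity is fraction cleaved normalised to wild type.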
Consider CCGCCUAACACUGCCAAUGCCGGACCCAAGCCCGGAUAAUAGUGGAGGGGGCGG [A40U U24A], for which the self-cleavage came out at 0.06.

For the variant CCGCCUAACACUGCCAAUGCCGGUCACAAGCCCGGAUAAUAGUGGAGGGGGCGG [A40U C26A], the self-cleavage came to 0.05. With CCGCCUAACACUGCCAAUGCCGGUCGCAAGCCCGGAUAAUAGUGGAGGGGGCGG [A40U C26G], the self-cleavage was found to be 0.08.

Turning to CCGCCUAACACUGCCAAUGCCGGUCUCAAGCCCGGAUAAUAGUGGAGGGGGCGG [A40U C26U], the self-cleavage stood at 0.14. The figure for CCGCCUAACACUGCCAAUGCCGGUCCCAAGACCGGAUAAUAGUGGAGGGGGCGG [A40U C31A] is 0.02. Take CCGCCUAACACUGCCAAUGCCGGUCCCAAGUCCGGAUAAUAGUGGAGGGGGCGG [A40U C31U]: the self-cleavage amounted to 0.2. Regarding CCGCCUAACACUGCCAAUGCCGGUCCCAAGGCCGGAUAAUAGUGGAGGGGGCGG [A40U C31G], the self-cleavage is 0.07. Then CCGCCUAACACUGCCAAUGCCGGUCCCAAGCCCGGAUAAUAGUUGAGGGGGCGG [A40U G44U], with 0.26. With CCGCCUAACACUGCCAAUGCCGGUCCCAAGCCCGGAUAAUAGUAGAGGGGGCGG [A40U G44A], the self-cleavage is 0.25. Turning to CCGCCUAACACUGCCAAUGCCGGUCCCAAGCCCGGAUAAUAGUCGAGGGGGCGG [A40U G44C], the self-cleavage was 0.43. The figure for CCGCCUAACACUGCCAAUGCCGGUCCCAAGCCCGGAUAAUAGUGGAGGAGGCGG [A40U G49A] is 0.07; for CCGCCUAACACUGCCAAUGCCGGUCCCAAGCCCGGAUAAUAGUGGAGGUGGCGG [A40U G49U] it is 0.08. In the case of CCGCCUAACACUGCCAAUGCCGGUCCCAAGCCCGGAUAAUAGUGGAGGCGGCGG [A40U G49C], the self-cleavage came out at 0.05. The figure for CCGCCUAACACUGCCAAUGCCGGUCCCAAGCCCGGAUAAUAGUGGAGGGGACGG [A40U G51A] is 0.18; for CCGCCUAACACUGCCAAUGCCGGUCCCAAGCCCGGAUAAUAGUGGAGGGGCCGG [A40U G51C] it is 0.06; for CCGCCUAACACUGCCAAUGCCGGUCCCAAGCCCGGAUAAUAGUGGAGGGGUCGG [A40U G51U] it is 0.1.

Consider CCGCCUAACACUGCCAAUGCCGGUCCCAAGCCCGGAUAAUAGUGGAGGGGGCAG [A40U G53A], for which the self-cleavage worked out at 0.19. For the variant CCGCCUAACACUGCCAAUGCCGGUCCCAAGCCCGGAUAAUAGUGGAGGGGGCUG [A40U G53U], the self-cleavage stood at 0.11. Then CCGCCUAACACUGCCAAUGCCGGUCCCAAGCCCGGAUAAUAGUGGAGGGGGCCG [A40U G53C], with 0.06; and CCGCCUAACACUGCCAAUGCCUGUCCCAAGCCCGGAUAAUAGUGGAGGGGGCGG [A40U G22U], with 0.21.

As for CCGCCUAACACUGCCAAUGCCAGUCCCAAGCCCGGAUAAUAGUGGAGGGGGCGG [A40U G22A], the self-cleavage stood at 0.32.

As to CCGCCUAACACUGCCAAUGCCCGUCCCAAGCCCGGAUAAUAGUGGAGGGGGCGG [A40U G22C], the self-cleavage was 0.06. With CCGCCUAACACUGCCAAUGCCGGUCCCAAGCCCGGAUAAUAGUGGAGCGGGCGG [A40U G48C], the self-cleavage came out at 0.05.

On to CCGCCUAACACUGCCAAUGCCGGUCCCAAGCCCGGAUAAUAGUGGAGAGGGCGG [A40U G48A], for which the self-cleavage is 0.06. For the variant CCGCCUAACACUGCCAAUGCCGGUCCCAAGCCCGGAUAAUAGUGGAGUGGGCGG [A40U G48U], the self-cleavage turned out to be 0.04. The figure for CCGCCUAACACUGCUAAUGCCGGUCCCAAGCCCGGAUAAUAGUGGAGGGGGCGG [A40U C15U] is 0.1; for CCGCCUAACACUGCCAAUGCCGGUCCCAAGCCGGGAUAAUAGUGGAGGGGGCGG [A40U C33G] it is 0.06. For the variant CCGCCUAACACUGCCAAUGCCGGUCCCAAGCCUGGAUAAUAGUGGAGGGGGCGG [A40U C33U], the self-cleavage worked out at 0.15.

CCGCCUAACACUGCCAAUGCCGGUCCCAAGCCAGGAUAAUAGUGGAGGGGGCGG [A40U C33A]: the self-cleavage was determined as 0.07. The figure for CCGCCUAACACUGCCAAUGCCGGUCCCAAGCCCAGAUAAUAGUGGAGGGGGCGG [A40U G34A] is 0.23; for CCGCCUAACACUGCCAAUGCCGGUCCCAAGCCCUGAUAAUAGUGGAGGGGGCGG [A40U G34U] it is 0.18. Then CCGCCUAACACUGCCAAUGCCGGUCCCAAGCCCCGAUAAUAGUGGAGGGGGCGG [A40U G34C], with 0.15; and CCGCCUGACACUGCCAAUGCCGGUCCCAAGCCCGGAUAAACGUGGAGGGGGCGG [A41C A7G], with 0.18; and CCGCCUCACACUGCCAAUGCCGGUCCCAAGCCCGGAUAAACGUGGAGGGGGCGG [A41C A7C], with 0.05. Then CCGCCUAACACUACCAAUGCCGGUCCCAAGCCCGGAUAAUAGUGGAGGGGGCGG [A40U G13A], with 0.06. For the variant CCGCCUAACACUUCCAAUGCCGGUCCCAAGCCCGGAUAAUAGUGGAGGGGGCGG [A40U G13U], the self-cleavage is 0.01. CCGCCUAACACUCCCAAUGCCGGUCCCAAGCCCGGAUAAUAGUGGAGGGGGCGG [A40U G13C]: the self-cleavage was found to be 0.02. The figure for CCGCCUAACACUGCCAAUGCCGGUCCCAAGCCCGGAUAAUAGUGGAGGGGGUGG [A40U C52U] is 0.74; for CCGCCUAACACUGCCAAUGCCGGUCCCAAGCCCGGAUAAUAGUGGAGGGGGAGG [A40U C52A] it is 0.4; for CCGCCUAACACUGCCAAUGCCGGUCCCAAGCCCGGAUAAUAGUGGAGGGGGGGG [A40U C52G] it is 0.46. Take CCGCCUAACACUGCCAAUGCCGGUCCCAAGCCCGCAUAAUAGUGGAGGGGGCGG [A40U G35C]: the self-cleavage was determined as 0.09. Take CCGCCUAACACUGCCAAUGCCGGUCCCAAGCCCGAAUAAUAGUGGAGGGGGCGG [A40U G35A]: the self-cleavage came out at 0.58.

In the case of CCGCCUAACACUGCCAAUGCCGGUCCCAAGCCCGUAUAAUAGUGGAGGGGGCGG [A40U G35U], the self-cleavage was 0.41.

As for CCGCCUAACACUGCCAAUGCCGGUCCCAAGCCCGGAUAAUAUUGGAGGGGGCGG [A40U G42U], the self-cleavage is 0.06. Then CCGCCUAACACUGCCAAUGCCGGUCCCAAGCCCGGAUAAUACUGGAGGGGGCGG [A40U G42C], with 0.11; and CCGCCUAACACUGCCAAUGCCGGUCCCAAGCCCGGAUAAUAAUGGAGGGGGCGG [A40U G42A], with 0.1. Then CCGCCUAACACUGCCAAUACCGGUCCCAAGCCCGGAUAAUAGUGGAGGGGGCGG [A40U G19A], with 0.17. The figure for CCGCCUAACACUGCCAAUUCCGGUCCCAAGCCCGGAUAAUAGUGGAGGGGGCGG [A40U G19U] is 0.08; for CCGCCUAACACUGCCAAUCCCGGUCCCAAGCCCGGAUAAUAGUGGAGGGGGCGG [A40U G19C] it is 0.04.
